Measurements from ChEMBL document CHEMBL2417474, “Synthesis, antiproliferative and anti-inflammatory activities of some novel 6-aryl-2-(p-(methanesulfonyl)phenyl)-4,5-dihydropyridazi-3(2H)-ones” (Eur J Med Chem, 2013).

What was measured:
UACC-257 [1] = assay: Growth inhibition of human UACC257 cells after 48 hrs by sulforhodamine B assay; type: functional; settings: UACC-257, 48 h
How it was run: (§1)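 NCI 60-line panel. Cells were grown in medium with 5% fetal calf serum and 2 mM L-glutamine and preincubated 24 h in plates. Compound in DMSO was added at 10^-4 to 10^-8 M (five 10-fold levels), with continuous exposure for 48 h. Growth was read by SRB protein staining. GI50 is the concentration giving 50% reduction in net protein increase versus control cells.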

UACC-257 [2] = assay: Growth inhibition of human UACC257 cells assessed as cell growth at 10 uM after 48 hrs by sulforhodamine B assay; type: functional; settings: UACC-257, 48 h, read-out: Activity
How it was run: (§2)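 Single-dose NCI screen. Tumor lines were cultured in medium with 5% fetal calf serum and 2 mM L-glutamine, preincubated 24 h, then given compound in DMSO. After 48 h continuous exposure, cell growth was estimated by sulforhodamine B protein assay.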

SNB-19 = assay: Growth inhibition of human SNB19 cells after 48 hrs by sulforhodamine B assay; type: functional; settings: SNB-19, 48 h
How it was run: (§3)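 NCI 60-cell-line panel. Cells were grown in medium with 5% fetal calf serum and 2 mM L-glutamine, then preincubated 24 h in plates. Compounds were added from DMSO at five 10-fold concentrations from 100 to 0.01 µM and left on cells continuously for 48 h. Cell growth was read by sulforhodamine B protein stain. GI50 is the concentration that halves net protein increase relative to control cells.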

[3] = Growth inhibition of human NCI-ADR-RES cells assessed as cell growth at 10 uM after 48 hrs by sulforhodamine B assay; type: functional; settings: read-out: Activity
MDA-MB-231 [4] = assay: Growth inhibition of human MDA-MB-231 cells after 48 hrs by sulforhodamine B assay; type: functional; settings: MDA-MB-231, 48 h
How it was run: (§4)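 NCI 60-cell-line panel grown in RPMI-type medium with 5% fetal calf serum and 2 mM L-glutamine. Cells preincubated 24 h, then exposed continuously for 48 h to compound in DMSO at 10^-4 to 10^-8 M (five 10-fold levels). Growth read by SRB protein stain. GI50 is the concentration giving a 50% reduction in net protein increase relative to control cells.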

UO-31 = assay: Growth inhibition of human UO31 cells after 48 hrs by sulforhodamine B assay; type: functional; settings: UO-31, 48 h; how it was run: as §1
CCRF-CEM = assay: Growth inhibition of human CCRF-CEM cells after 48 hrs by sulforhodamine B assay; type: functional, cell-based; how it was run: as §4
T47D = assay: Growth inhibition of human T47D cells assessed as cell growth at 10 uM after 48 hrs by sulforhodamine B assay; type: functional; settings: read-out: Activity; how it was run: as §2
SF-268 = assay: Growth inhibition of human SF268 cells after 48 hrs by sulforhodamine B assay; type: functional; settings: SF-268, 48 h; how it was run: as §3
SN12C = assay: Growth inhibition of human SN12C cells assessed as cell growth at 10 uM after 48 hrs by sulforhodamine B assay; type: functional; settings: read-out: Activity
MDA-MB-435 = assay: Growth inhibition of human MDA-MB-435 cells assessed as cell growth at 10 uM after 48 hrs by sulforhodamine B assay; type: functional; settings: MDA-MB-435, 48 h, read-out: Activity
IGROV-1 = assay: Growth inhibition of human IGROV1 cells assessed as cell growth at 10 uM after 48 hrs by sulforhodamine B assay; type: functional; settings: IGROV-1, 48 h, read-out: Activity
Malme-3M = assay: Growth inhibition of human MALME-3M cells after 48 hrs by sulforhodamine B assay; type: functional; how it was run: as §4
NCI-H522 = assay: Growth inhibition of human NCI-H522 cells after 48 hrs by sulforhodamine B assay; type: functional; settings: NCI-H522, 48 h; how it was run: as §3
ACHN = assay: Growth inhibition of human ACHN cells after 48 hrs by sulforhodamine B assay; type: functional; how it was run: as §4
SK-MEL-2 = assay: Growth inhibition of human SK-MEL-2 cells assessed as cell growth at 10 uM after 48 hrs by sulforhodamine B assay; type: functional; settings: SK-MEL-2, 48 h, read-out: Activity
OVCAR-3 = assay: Growth inhibition of human OVCAR3 cells after 48 hrs by sulforhodamine B assay; type: functional; settings: OVCAR-3, 48 h; how it was run: as §3
OVCAR-4 = assay: Growth inhibition of human OVCAR4 cells assessed as cell growth at 10 uM after 48 hrs by sulforhodamine B assay; type: functional; settings: OVCAR-4, 48 h, read-out: Activity
UACC-62 = assay: Growth inhibition of human UACC62 cells assessed as cell growth at 10 uM after 48 hrs by sulforhodamine B assay; type: functional; settings: UACC-62, 48 h, read-out: Activity; how it was run: as §2
HOP-92 = assay: Growth inhibition of human HOP92 cells assessed as cell growth at 10 uM after 48 hrs by sulforhodamine B assay; type: functional; settings: HOP-92, 48 h, read-out: Activity
[5] = Growth inhibition of human Hs 578T cells after 48 hrs by sulforhodamine B assay; type: functional; how it was run: as §4
786-0 = assay: Growth inhibition of human 786-0 cells assessed as cell growth at 10 uM after 48 hrs by sulforhodamine B assay; type: functional; settings: 786-0, 48 h, read-out: Activity
COLO 205 = assay: Growth inhibition of human COLO205 cells assessed as cell growth at 10 uM after 48 hrs by sulforhodamine B assay; type: functional; settings: COLO 205, 48 h, read-out: Activity
MDA-MB-231 [6] = assay: Growth inhibition of human MDA-MB-231 cells assessed as cell growth at 10 uM after 48 hrs by sulforhodamine B assay; type: functional; settings: MDA-MB-231, 48 h, read-out: Activity
Rattus norvegicus = assay: Antiinflammatory activity in Wistar rat assessed as inhibition of carrageenan-induced paw edema at 0.05 mmol/kg, po administered 30 mins prior challenge measured after 3 hrs; type: functional
How it was run: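 Wistar rats of either sex, 150–175 g, fasted 16 h, 6 per group. Dosed orally at 0.05 mmol/kg, suspended in 1% CMC in water (10 ml/kg). 30 min later, 0.1 ml of 1% carrageenan in saline injected subplantar into the left hind paw. Paw volume read by plethysmometer at 0, 3 and 5 h. % inhibition = (1 − Vt/Vc) × 100 against the vehicle group.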

SNB-75 = assay: Growth inhibition of human SNB75 cells assessed as cell growth at 10 uM after 48 hrs by sulforhodamine B assay; type: functional; settings: SNB-75, 48 h, read-out: Activity
[7] = Growth inhibition of human HCC2998 cells after 48 hrs by sulforhodamine B assay; type: functional; settings: HCC 2998, 48 h; how it was run: as §4
[8] = read-out: LC50 (the source's name)

CCc1ccc(C2=NN(c3ccc(S(C)(=O)=O)cc3)C(=O)CC2)cc1
GI50 (UACC-257 [1]): 3.3 µM
LC50 (concentration killing 50% of cells) (UACC-257 [1]): > 100 µM
TGI (UACC-257 [1]): 61.5 µM
growth at 10 µM (UACC-257 [2]): 59.1%
GI50 (SNB-19): 0.13 µM
TGI (SNB-19): > 100 µM
CC50 (SNB-19; [8]): > 100 µM
growth at 10 µM [3]: 6.7%
GI50 (MDA-MB-231 [4]): 3.46 µM
LC50 (MDA-MB-231 [4]): > 100 µM
TGI (MDA-MB-231 [4]): > 100 µM
GI50 (UO-31): 5.23 µM
LC50 (concentration killing 50% of cells) (UO-31): > 100 µM
TGI (UO-31): > 100 µM
GI50 (CCRF-CEM): 2.31 µM
TGI (CCRF-CEM): > 100 µM
CC50 (CCRF-CEM; [8]): > 100 µM
growth at 10 µM (T47D): 41.4%
GI50 (SF-268): 6.99 µM
TGI (SF-268): > 100 µM
CC50 (SF-268; [8]): > 100 µM
growth at 10 µM (SN12C): 31.4%
growth at 10 µM (MDA-MB-435): -24.3%
growth at 10 µM (IGROV-1): 37.4%
GI50 (Malme-3M): 6.8 µM
TGI (Malme-3M): > 67.6 µM
CC50 (Malme-3M; [8]): > 100 µM
GI50 (NCI-H522): 0.33 µM
LC50 (concentration killing 50% of starting cells) (NCI-H522): > 100 µM
TGI (NCI-H522): 8.37 µM
GI50 (ACHN): 8.59 µM
LC50 (concentration killing 50% of starting cells) (ACHN): > 100 µM
TGI (ACHN): > 100 µM
growth at 10 µM (SK-MEL-2): 36.9%
GI50 (OVCAR-3): 0.93 µM
LC50 (lethal concentration, 50% net cell kill) (OVCAR-3): > 100 µM
growth at 10 µM (OVCAR-4): 76.2%
growth at 10 µM (UACC-62): 38%
growth at 10 µM (HOP-92): 68.6%
GI50 [5]: 0.83 µM
LC50 (concentration giving 50% net cell kill) [5]: > 100 µM
TGI [5]: 6.89 µM
growth at 10 µM (786-0): 36.5%
growth at 10 µM (COLO 205): 22.5%
growth at 10 µM (MDA-MB-231 [6]): 55.5%
inhibition in vivo at 50 µmol/kg (Rattus norvegicus): 46.7%
growth at 10 µM (SNB-75): 16.7%
GI50 [7]: 5.27 µM
TGI [7]: 53.4 µM
CC50 [7, 8]: > 100 µM

O=c1[nH]cc(F)c(=O)[nH]1 [FLUOROURACIL]
GI50 (UACC-257 [1]): 3.55 µM
GI50 (SNB-19): 3.81 µM
GI50 (MDA-MB-231 [4]): 6.6 µM
GI50 (UO-31): 1.42 µM
GI50 (CCRF-CEM): 9.79 µM
GI50 (SF-268): 1.62 µM
GI50 (Malme-3M): 0.05 µM
GI50 (NCI-H522): 7.27 µM
GI50 (ACHN): 0.29 µM
GI50 (OVCAR-3): 0.01 µM
GI50 [5]: 9.77 µM
GI50 [7]: 0.05 µM
